Measurements as given in ChEMBL document CHEMBL3045478, “Insect antifeedant flavonoids from Gnaphalium affine D. Don” (2000).
The source made the active and inactive calls. The calls are words filed in the database; no cut-off is given here.

test system: Spodoptera litura; assay: Antifeedant activity against Spodoptera litura in compound treated cork borer from fresh sweet potato leaves by Choice Leaf-Disk Bioassay; format: functional
In short: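 Partly eaten disks were photocopied and scanned to digital files, and each treated disk was measured against an intact disk. Antifeedant index (AFI) = % treated consumed/(% treated + % control consumed) × 100. The effective dose was taken as the midpoint between complete inhibition and no effect.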

Compound	ED50	pED50
COc1cc(O)c2c(=O)c(OC)c(-c3ccc(OC)c(OC)c3)oc2c1	inactive	
COc1ccc(-c2cc(=O)c3c(OC)c(OC)c(OC)c(OC)c3o2)cc1 [TANGERETIN]	2.8 ×10⁻⁷ mol/cm2	6.55
C=C(C)[C@H]1Cc2c(ccc3c2O[C@@H]2COc4cc(OC)c(OC)cc4[C@@H]2C3=O)O1 [ROTENONE]	1.5 ×10⁻⁷ mol/cm2	6.82
COc1cc2oc(-c3ccccc3)c(OC)c(=O)c2c(O)c1O	0.25 ×10⁻⁷ mol/cm2	7.6
COc1c(OC)c(O)c2c(=O)c(OC)c(-c3ccccc3)oc2c1OC	0.2 ×10⁻⁷ mol/cm2	7.7
COc1ccc(/C=C/C(=O)c2c(O)cc(OC)cc2OC)cc1 [FLAVOKAWAIN A]	90 ×10⁻⁷ mol/cm2	5.05
COc1ccc(-c2oc3c(OC)c(OC)c(OC)c(O)c3c(=O)c2OC)cc1 [5-HYDROXYAURANETIN]	1.1 ×10⁻⁷ mol/cm2	6.96
COc1cc(O)cc(O)c1C(=O)/C=C/c1ccc(O)cc1 [HELICHRYSETIN]	3.8 ×10⁻⁷ mol/cm2	6.42
COc1ccc(-c2cc(=O)c3c(O)c(OC)c(OC)c(OC)c3o2)cc1 [GARDENIN B]	1.8 ×10⁻⁷ mol/cm2	6.74
O=c1c(O)c(-c2ccc(O)c(O)c2)oc2cc(O)cc(O)c12	inactive	
